The IC50 is the point on the concentration scale where inhibition reaches its midpoint. What is called EC50 is the concentration that produces a half-maximal response. Broadly, the half-life is the time in which the quantity being followed falls by half. Usually Kp stands for tissue or fluid exposure divided by exposure in the circulation. A word on the logD: it is lipophilicity at a set pH, counting ionised and neutral species. One may read the Cmax as the highest concentration seen after dosing. The term AUC denotes the area under the concentration-time curve, a measure of exposure. One may read the clearance as the volume of plasma or blood freed of the substance per unit of time.

From ChEMBL document CHEMBL3400098, “Aza follow-ups to BI 207524, a thumb pocket 1 HCV NS5B polymerase inhibitor. Part 1: Mitigating the genotoxic liability of an aniline metabolite” (Bioorg Med Chem Lett, 2015) come the findings set out here.

A short description of data set [1]: Cytotoxicity against human HuH7 cells assessed as reduction in cell viability by MTT assay. It is filed as cell-based. The following applies: Huh-7 cells, read-out: TC50 (the source's name). Put shortly:
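Cytotoxicity (TC50) measured by MTT read-out in the Huh-7 cell line.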
(Formazan colour is commonly taken as a measure of viable cells.)

Data set [2] can be described thus: Inhibition of Hepatitis C virus genotype 1b C-terminal truncated NS5B RNA dependent RNA polymerase delta21 expressed in Escherichia coli by scintillation proximity assay. More on the design: species or system Hepatitis C virus subtype 1b. Put shortly: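 Biochemical polymerase inhibition using a C-terminally truncated GT1b NS5BΔ21 construct. Values are the mean of duplicate measurements (n ≥ 2).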
Background: In a scintillation proximity assay essentially only radioactivity close to the scintillant gives light.

Data set [3] in a line: Permeability from apical to basolateral side of human Caco2 cells. It is filed as ADME, cell-based. Conditions: Caco-2, read-out: permeability. In outline:
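Caco-2 permeability measured in the apical-to-basolateral direction, reported in cm/s.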

In data set [4] the test system is Hepatitis C virus. The data set can be described thus: Antiviral activity against Hepatitis C virus genotype 1a infected in human Huh cells assessed as inhibition of viral replication by RT-PCR-based replicon assay. The format is functional, cell-based, Hepacivirus hominis. The following applies: subtype 1a. In outline: (§1)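 HCV replicon EC50 determined in duplicate, using either a GT1b luciferase reporter read-out or RT-PCR quantification of replicon RNA.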
(Replicon systems follow genome replication, usually without infectious particles.)

Data set [5] in a line: Plasma concentration in rat at 4 mg/kg, po as cassette dosing measured at 1 hr post dose. The format is ADME, organism-based. More on the design: dose 4 mg/kg, route oral. In outline:
(§2)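 Cassette dosing: a mixture of 4 compounds, each at 4 mg/kg, given orally to 2 fasted rats in 0.5% methylcellulose, 0.3% Tween-80 and 1% NMP. Plasma sampled at 1 and 2 h. Liver/plasma ratio determined at 2 h.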

Data set [6] in a line: Half life in human liver microsomes at 2 uM. It is filed as ADME. Put shortly:
(§3)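 Stability in liver microsomes with 2 µM initial compound concentration; half-life recorded.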

For data set [7], the system named is Hepatitis C virus. Briefly: Antiviral activity against Hepatitis C virus genotype 1b infected in human Huh cells assessed as inhibition of viral replication by luciferase reporter assay. It is filed as functional, cell-based, Hepacivirus hominis. In outline:
as §1

Data set [8] in a line: Ratio of drug up take in liver to plasma of rat at 4 mg/kg, po as cassette dosing measured at 2 hrs post dose. It is filed as ADME, organism-based. On the set-up: dose 4 mg/kg, route oral. In outline:
as §2

Data set [9] can be described thus: Plasma concentration in rat at 4 mg/kg, po as cassette dosing measured at 2 hrs post dose. The format is ADME, organism-based. On the set-up: dose 4 mg/kg, route oral. In outline:
as §2

A short description of data set [10]: Half life in rat liver microsomes at 2 uM. The format is ADME. In outline:
as §3

A short description of data set [11]: Lipophilicity, log D of the compound at pH 7.4. It is filed as physicochemical. The following applies: buffer.
Data set [12] relates to Rattus norvegicus. Briefly: Dose normalized Cmax in rat at 10 mg/kg, po. More on the design: dose 10 mg/kg, route oral. The following applies: in vivo. It is filed as ADME, organism-based. Put shortly: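 Rats dosed orally at 10 mg/kg as a suspension in 0.5% methylcellulose, 0.3% Tween-80 and 1% NMP. Plasma Cmax normalized to 5 mg/kg.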
Data set [13] is described as follows: Bioavailability in dog at 5 mg/kg, po and 2 mg/kg, iv. It is filed as ADME, organism-based, Canis lupus familiaris. Conditions: in vivo. In outline: (§4)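 Animals fasted overnight. Oral dose given as a suspension in 0.5% methylcellulose, 0.3% Tween-80 and 1% NMP. IV bolus of 2 mg/kg given in 70% PEG-400:30% water. N = 3 per dose and per route. Plasma kept on ice, spun at 4 °C and stored at about −20 °C. Calibration standards prepared in blank plasma, LOQ 7 ng/mL. Non-compartmental analysis.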

Data set [14] in a line: Cmax in rat at 5 mg/kg, po and 2 mg/kg, iv. It is filed as ADME, organism-based. The following applies: in vivo. Put shortly:
as §4

A short description of data set [15]: Dose normalized bioavailability in cynomolgous monkey at 10 mg/kg, po and 2 mg/kg, iv. The format is ADME, organism-based, Macaca fascicularis. Conditions: cynomolgus monkey, in vivo, read-out: F/dose. Put shortly:
(§5)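 Cynomolgus monkeys fasted overnight, then given 10 mg/kg orally as a suspension in 0.5% methylcellulose, 0.3% Tween-80 and 1% NMP. IV bolus of 2 mg/kg in 70% PEG-400:30% water. Oral values normalized to 5 mg/kg. Plasma analysed by non-compartmental methods.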

The test system of data set [16] is Cynomolgus monkey. Briefly: Dose normalized Cmax in cynomolgous monkey at 10 mg/kg, po and 2 mg/kg, iv. It is filed as ADME, organism-based, Macaca fascicularis. The following applies: in vivo. Put shortly: as §5
Data set [17] in a line: AUC in rat at 5 mg/kg, po and 2 mg/kg, iv. It is filed as ADME, organism-based. Conditions: plasma. In outline: as §4
The subject of data set [18] is Cynomolgus monkey. The data set can be described thus: Dose normalized AUC in cynomolgous monkey at 10 mg/kg, po and 2 mg/kg, iv. The format is ADME, organism-based, Macaca fascicularis. The following applies: in vivo. Put shortly:
as §5

Data set [19] in a line: AUC in dog at 5 mg/kg, po and 2 mg/kg, iv. It is filed as ADME, organism-based, Canis lupus familiaris. Conditions: plasma. In outline: as §4
The nature of data set [20]: Clearance in cynomolgous monkey at 2 mg/kg, iv. It is filed as ADME, organism-based, Macaca fascicularis. More on the design: dose 2 mg/kg, route intravenous. The following applies: cynomolgus monkey, in vivo. In outline:
as §4

In data set [21] the test system is Cynomolgus monkey. The data set can be described thus: Dose normalized volume of distribution at steady state in cynomolgous monkey at 10 mg/kg, po and 2 mg/kg, iv. It is filed as ADME, organism-based, Macaca fascicularis. Conditions: in vivo. In outline: as §5
A short description of data set [22]: Half life in cynomolgous monkey liver microsomes at 2 uM. The following applies: cynomolgus monkey. It is filed as ADME, Macaca fascicularis. In outline:
as §3

A short description of data set [23]: Ratio of drug up take in liver to plasma of rat at 5 mg/kg, po measured at 6 hrs post dose. More on the design: dose 5 mg/kg, route oral. It is filed as ADME, organism-based.
Data set [24] in a line: Cmax in dog at 5 mg/kg, po and 2 mg/kg, iv. It is filed as ADME, organism-based, Canis lupus familiaris. The following applies: in vivo. Put shortly:
as §4

In data set [25] the test system is Hepatitis C virus. Briefly: Antiviral activity against Hepatitis C virus genotype 1b infected in human Huh cells assessed as inhibition of viral replication by RT-PCR-based replicon assay. It is filed as functional, cell-based, Hepacivirus hominis. Put shortly: as §1
Data set [26] can be described thus: Half life in dog liver microsomes at 2 uM. It is filed as ADME, Canis lupus familiaris. In outline: as §3
Data set [27] can be described thus: Half life in dog at 5 mg/kg, po and 2 mg/kg, iv. It is filed as ADME, organism-based, Canis lupus familiaris. Conditions: in vivo. In outline: as §4
Data set [28] relates to Cynomolgus monkey. The data set can be described thus: Dose normalized half life in cynomolgous monkey at 10 mg/kg, po and 2 mg/kg, iv. The format is ADME, organism-based, Macaca fascicularis. Conditions: in vivo. In outline: as §5
A short description of data set [29]: Permeability coefficient, Kp for ratio of drug uptake in liver to plasma in rat. The format is ADME.
The nature of data set [30]: Bioavailability in rat at 5 mg/kg, po and 2 mg/kg, iv. It is filed as ADME, organism-based. Conditions: in vivo. In outline: as §4
Data set [31] deals with Salmonella typhimurium. The data set can be described thus: Mutagenic activity in Salmonella typhimurium at 315 to 5000 ug/plate by Ames test in absence of S9 fraction. The format is toxicity, organism-based. The following applies: salmonella enterica subsp. enterica serovar typhimurium. Put shortly: (§6)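 Ames test on the free carboxylic acid forms using multiple strains and strain TA100 of Salmonella typhimurium, at 315–5000 µg per plate, run with and without S9 metabolic activation.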

The subject of data set [32] is Salmonella typhimurium. The data set can be described thus: Mutagenic activity in Salmonella typhimurium at 315 to 5000 ug/plate by Ames test in presence of S9 fraction. It is filed as toxicity, organism-based. Conditions: salmonella enterica subsp. enterica serovar typhimurium. Put shortly:
as §6

Molecules are shown by their SMILES.

Turning to `CCOc1nc(NC(=O)C2(NC(=O)c3ccc4c(C5CCCC5)c(-c5ncc(Cl)cn5)n(C)c4c3)CCC2)cnc1/C=C/C(=O)O`, the CC50 in [1] was more than 10000 nM. Moreover, the half-maximal inhibitory concentration (IC50) in data set [2] turned out to be 100 nM. In addition, the Papp A→B in [3] was found to be 13 ×10⁻⁶ cm/s. The concentration giving a half-maximal response (EC50) in data set [4] amounted to 34 nM; in [7], 20 nM. The same molecule returned a concentration at 1 h in data set [5] of 2100 nM. The half-life at 2 µM in data set [6] was 2.43 h; in data set [10] it was more than 5 h. Besides, in data set [8], the Kp at 2 h stood at 5. This molecule displayed a concentration at 2 h in data set [9] of 900 nM.

On to `CCOc1cc(NC(=O)C2(NC(=O)c3ccc4c(C5CCCC5)c(-c5ncc(Cl)cn5)n(C)c4c3)CCC2)nnc1/C=C/C(=O)O`, for which the CC50 in data set [1] was more than 10000 nM. This molecule also showed an IC50 in data set [2] of 80 nM. For the same molecule, the Papp A→B in data set [3] is 1.6 ×10⁻⁶ cm/s. The half-life at 2 µM was found to be 2.27 h in [6] and 3.78 h in [10]. Further, the EC50 in data set [7] was 360 nM. The same molecule gave a logD in data set [11] of 3.4.

Take `CCOc1cc(NC(=O)C2(NC(=O)c3ccc4c(C5CCCC5)c(-c5ncc(Cl)cn5)n(C)c4c3)CCC2)ccc1/C=C/C(=O)O`: the Cmax/dose in data set [12] is 3200 nM; in data set [16], 4800 nM. Further, the values for the bioavailability in data set [13], in data set [15] and in data set [30] were 29%, 72% and 19%, respectively. Moreover, the figures for the Cmax in data set [14] and in [24] were 3200 nM and 4100 nM, respectively. In addition, inhibition in data set [2] was half-maximal at 84 nM (IC50). The results for the AUC in data set [17] and in data set [19] were 9.6 µM·h and 38 µM·h, respectively. For the same molecule, in data set [18], the AUC/dose was 26 µM·h. The EC50 in data set [4] was determined as 29 nM; in data set [7] it was 13 nM; in [25] it was 11 nM. Also, in data set [20], the clearance was determined as 3.6 mL/min/kg. Also, in data set [21], the Vdss/dose was 0.6 L/kg. Further, the half-life at 2 µM in data set [22] stood at 1.6 h; in data set [26], 2.92 h. Besides, in data set [23], the partition ratio (Kp) at 6 h was 5.5. This molecule had a half-life in [27] of 4.5 h. In [28], this molecule returned a t1/2/dose of 3 h. For the same molecule, the Kp in data set [29] was 5.5.

On to `CCOc1nc(NC(=O)C2(NC(=O)c3ccc4c(C5CCCC5)c(-c5ncc(Cl)cn5)n(C)c4c3)CCC2)ncc1/C=C/C(=O)O`, for which, in data set [1], the CC50 is more than 10000 nM. This molecule gave an IC50 in [2] of 63 nM. Besides, in [3], the Papp A→B amounted to 4.3 ×10⁻⁶ cm/s. The figures for the EC50 in data set [4] and in data set [7] were 89 nM and 40 nM, respectively. The concentration at 1 h in data set [5] was found to be 100 nM. Also, the half-life at 2 µM in data set [6] is 3.98 h; in [10], more than 5 h. For the same molecule, the concentration at 2 h in [9] worked out at 30 nM.

On to `CCOc1nc(N)ccc1/C=C/C(=O)O`, for which the Activity entry in data set [31] and in data set [32] was “Non-toxic” in each case.
